Assay results: article PMC3157688 (The FASEB Journal, 2011)

What was measured:
[1] = test system: human APP processing in the brain of APP[V717I]-transgenic mice; experiment: Immunoblot of sAPPα and full-length APP in brain homogenates, first study; format: in vivo, mouse; details: 10 μg daily intranasal, administration solution 1, 3 mo; 4-mo-old male mice
Procedure, shortened: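 Male APP[V717I] mice (FVB/N background), 1 mo old, received the test compound intranasally at 10 μg/d (1 μg/μl, 5 μl/nostril), 5 d/wk for 3 mo. Vehicle: NaCl/citric acid/disodium phosphate/benzalkonium chloride water solution. Controls (n=8) received carrier alone. Hemispheres homogenized in ice-cold 20 mM Tris-HCl pH 8.5 plus protease inhibitors, then centrifuged at 100,000 g for 1 h at 4°C. sAPPα probed with 6E10 and a 35S-labeled or peroxidase-coupled secondary.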

[2] = test system: brain mRNA levels of APP[V717I] transgenic mice; experiment: Quantitative real-time RT-PCR of brain mRNA levels; format: in vivo, mouse; details: 6-mo-old mice, 3 mo intranasal treatment; n=7/group
[3] = test system: APP[V717I]-transgenic mice; experiment: Open field activity and enriched open field; format: in vivo, mouse; details: 6-mo-old mice after 3 mo of daily intranasal treatment; data not shown
[4] = test system: healthy human male subjects; details: cited from earlier work

In the case of “pituitary adenylate cyclase-activating polypeptide [PACAP38]”, the “expression level of full-length APP in the brain” value [1] is reported as “no influence”, the “ADAM10 gene expression in brain (in words)” value [2] is reported as “not caused by increased ADAM10 and ADAM17 gene expression” and the “ADAM17 gene expression in brain (in words)” value [2] is reported as “not caused by increased ADAM10 and ADAM17 gene expression”. The “activity and exploration-related parameters, difference between the tested groups” value [3] was “no differences” and the “tolerability of inhaled peptide” value [4] was “well tolerated without systemic side-effects”.
